Measured values reported in ChEMBL document CHEMBL5390247, “Aryl azoles based scaffolds for disrupting tumor microenvironment” (Bioorg Med Chem, 2023).
Activity calls are given as the source filed them. No cut-off for these calls is given here.

Assays:
HT-29 [1] = experiment: Antiproliferative activity against human HT-29 cells assessed as relative PD-L1 protein expression in whole cell at 100 uM incubated for 48 hrs by flow cytometry analysis relative to control; type: functional
HT-29 [2] = experiment: Immunomodulatory activity in human HT-29 cells co-cultured with interferon gamma-stimulated THP-1 cells assessed as inhibition of cell growth at 100 uM incubated for 48 hrs by flow cytometry analysis relative to control; type: functional
Summary of the method: (§1)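 HT-29 cells at 10^5/well seeded and grown 24 h. Medium then replaced with medium containing IFN-γ (10 ng/ml), 5 × 10^5 THP-1 cells/well and compound at 100 µM; DMSO used as control. After 48 h, THP-1 cells collected from supernatant and cancer cells by trypsinisation. Both fixed in 4% paraformaldehyde and counted by flow cytometry relative to control.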

HT-29 [3] = experiment: Immunomodulatory activity in human HT-29 cells co-cultured with interferon gamma-stimulated THP-1 cells assessed as cell viability at 100 uM incubated for 48 hrs by flow cytometry analysis relative to control; type: functional; settings: read-out: Activity; summary of the method: as §1
HMEC-1 [4] = experiment: Antiangiogenic activity in HMEC-1 cells assessed as inhibition of endothelial microtubes formation at <75 uM incubated for 24 hrs by matrigel based imaging analysis; type: functional, cell-based; settings: Homo sapiens
Summary of the method: (§2)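 HMEC-1 cells at 2 × 10^4 cells/well seeded on Matrigel (10 mg/mL, gelled 30 min at 37 °C) in EGM-2MV medium with SingleQuots, allowed to attach 30 min at 37 °C. Compounds then added in medium; after 24 h at 37 °C, microtube formation/destruction evaluated from pictures.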

HMEC-1 [5] = experiment: Antiangiogenic activity in HMEC-1 cells assessed as inhibition of endothelial microtubes formation at 100 uM incubated for 24 hrs by matrigel based imaging analysis; type: functional, cell-based; settings: Homo sapiens; summary of the method: as §2
[6] = Toxicity against interferon gamma-stimulated human THP-1 monocyte cells co-cultured with human HT-29 cells assessed as reduction in cell viability at 100 uM incubated for 48 hrs by flow cytometry analysis; type: cell-based; settings: thp-1, 48 h; summary of the method: as §1
HT-29 [7] = experiment: Antiproliferative activity against human HT-29 cells assessed as relative VEGFR-2 protein expression in membrane at 100 uM incubated for 48 hrs by flow cytometry analysis relative to control; type: functional
HEK293 [8] = experiment: Anti-vasculogenic activity against HEK293 cells assessed as disruption of tube-like structures at <75 uM incubated for 24 hrs by Matrigel based imaging analysis; type: functional, cell-based; settings: Homo sapiens
Summary of the method: (§3)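 HEK-293 cells seeded at 5 × 10^4 cells/well on Matrigel (pre-incubated with medium 24 h at 37 °C), grown 24 h at 37 °C until tube-like structures form; compounds then added in medium and incubated a further 24 h at 37 °C. Disruption of preformed tube-like structures assessed by imaging.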

HT-29 [9] = experiment: Antiproliferative activity against human HT-29 cells assessed as relative PD-L1 protein expression in membrane at 100 uM incubated for 48 hrs by flow cytometry analysis relative to control; type: functional
HT-29 [10] = experiment: Antiproliferative activity against human HT-29 cells assessed as relative VEGFR-2 protein expression in whole cell at 100 uM incubated for 48 hrs by flow cytometry analysis relative to control; type: functional
HT-29 [11] = experiment: Antiproliferative activity against human HT-29 cells assessed as relative c-Myc protein expression at 100 uM incubated for 48 hrs by flow cytometry analysis relative to control; type: functional
HEK293 [12] = experiment: Anti-vasculogenic activity against HEK293 cells assessed as disruption of tube-like structures at 100 uM incubated for 24 hrs by Matrigel based imaging analysis; type: functional, cell-based; settings: Homo sapiens; summary of the method: as §3
HT-29 [13] = experiment: Immunomodulatory activity in human HT-29 cells co-cultured with interferon gamma-stimulated THP-1 cells assessed as inhibition of PD-L1 protein expression in cell surface at 100 uM incubated for 48 hrs by flow cytometry analysis relative to control; type: functional
HT-29 [14] = experiment: Immunomodulatory activity in human HT-29 cells co-cultured with interferon gamma-stimulated THP-1 cells assessed as inhibition of CD-47 protein expression at 100 uM incubated for 48 hrs by flow cytometry analysis relative to control; type: functional
HT-29 [15] = experiment: Immunomodulatory activity in human HT-29 cells co-cultured with interferon gamma-stimulated THP-1 cells assessed as relative PD-L1 protein expression in membrane at 100 uM incubated for 48 hrs by flow cytometry analysis relative to control; type: functional
HT-29 [16] = experiment: Immunomodulatory activity in human HT-29 cells co-cultured with interferon gamma-stimulated THP-1 cells assessed as IL-6 level at 100 uM incubated for 48 hrs by ELISA analysis (reference value: 192 +/- 16 pg/ml); type: functional
Summary of the method: (§4)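 HT-29 cells co-cultured with IFN-γ (10 ng/ml)-stimulated THP-1 cells and treated 48 h with compound at 100 µM. Culture media collected and IL-6 measured by human IL-6 ELISA, in pg/mL and as % of control. Mean of three experiments.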

A549 = experiment: Antiproliferative activity against human A549 cells assessed as reduction in cell viability incubated for 48 hrs by MTT assay; type: functional, cell-based; settings: A549, 48 h
Summary of the method: (§5)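 MTT dye-reduction assay. Cells at 5 × 10^3/well in DMEM with 10% FBS, treated with serial dilutions of compound (DMSO stocks) for 2 days at 37 °C, 5% CO2. MTT added for a further 3 h, formazan dissolved in DMSO, absorbance read at 550 nm. Viability expressed as % of untreated cells; IC50 determined graphically from three independent experiments.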

[17] = Cytotoxicity against HEK293 cells assessed as reduction in cell viability incubated for 48 hrs by MTT assay; type: toxicity, cell-based; settings: human; summary of the method: as §5
MCF7 = experiment: Antiproliferative activity against human MCF7 cells assessed as reduction in cell viability incubated for 48 hrs by MTT assay; type: functional, cell-based; settings: MCF7, 48 h; summary of the method: as §5
HT-29 [18] = experiment: Antiproliferative activity against human HT-29 cells assessed as reduction in cell viability incubated for 48 hrs by MTT assay; type: functional, cell-based; settings: HT-29, 48 h; summary of the method: as §5
HT-29 [19] = experiment: Immunomodulatory activity in human HT-29 cells co-cultured with interferon gamma-stimulated THP-1 cells assessed as relative IL-6 level at 100 uM incubated for 48 hrs by ELISA analysis relative to control; type: functional; summary of the method: as §4
HT-29 [20] = experiment: Immunomodulatory activity in human HT-29 cells co-cultured with interferon gamma-stimulated THP-1 cells assessed as reduction in IL-6 level at 100 uM incubated for 48 hrs by ELISA analysis relative to control; type: functional; set-up: scale not given: the % may be the effect or the level left; summary of the method: as §4
HT-29 [21] = experiment: Antiproliferative activity against human HT-29 cells assessed as reduction in IL-6 secretion at 100 uM incubated for 48 hrs by ELISA assay; type: functional, cell-based
Summary of the method: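 HT-29 monocultures at 10^5 cells/well treated 48 h with compound at 100 µM in 500 µL growth medium. Media collected and secreted IL-6 measured with a human IL-6 ELISA kit.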

HT-29 [22] = experiment: Immunomodulatory activity in human HT-29 cells co-cultured with interferon gamma-stimulated THP-1 cells assessed as relative CD-47 protein expression in membrane at 100 uM incubated for 48 hrs by flow cytometry analysis relative to control; type: functional
HT-29 [23] = experiment: Immunomodulatory activity in human HT-29 cells co-cultured with interferon gamma-stimulated THP-1 cells assessed as inhibition of IL-6 secretion at 100 uM incubated for 48 hrs by ELISA analysis relative to control; type: functional; summary of the method: as §4

Nc1cccc(-c2nnn(Cc3cccc(Br)c3)n2)c1
Activity (HT-29 [1]): >100%
inhibition at 100 µM (HT-29 [2]): > 70%
viability at 100 µM (HT-29 [3]): 19%
Activity (HMEC-1 [4]): inactive
Activity (HMEC-1 [5]): Active
Activity [6]: Non-Toxic
Activity (HT-29 [7]): >100%
Activity (HEK293 [8]): inactive
Activity (HT-29 [9]): 66%
Activity (HT-29 [10]): >100%
Activity (HT-29 [11]): 83%
Activity (HEK293 [12]): Active
inhibition at 100 µM (HT-29 [13]): 70%
inhibition at 100 µM (HT-29 [14]): > 30%
Activity (HT-29 [15]): 64%

Nc1cccc(-c2nnn(Cc3cccc(Cl)c3)n2)c1
Activity (HT-29 [16]): 6 pg/mL
Activity (HT-29 [1]): 97%
viability at 100 µM (HT-29 [3]): 48%
Activity (HMEC-1 [4]): inactive
Activity (HMEC-1 [5]): Active
Activity [6]: Non-Toxic
Activity (HT-29 [7]): 97%
Activity (HEK293 [8]): inactive
IC50 (A549): > 100 µM
Activity (HT-29 [9]): >100%
IC50 at 48 h [17]: > 100 µM
Activity (HT-29 [10]): 99%
Activity (HT-29 [11]): 76%
IC50 (MCF7): 88 µM
IC50 (HT-29 [18]): 81 µM
Activity (HT-29 [19]): 3%
Activity (HT-29 [20]): >95%
Activity (HT-29 [21]): inactive
Activity (HEK293 [12]): Active
Activity (HT-29 [15]): 94%
Activity (HT-29 [22]): 95%

Nc1cccc(-c2nnn(Cc3ccc(Br)cc3)n2)c1
Activity (HT-29 [16]): 5 pg/mL
Activity (HT-29 [1]): >100%
inhibition at 100 µM (HT-29 [2]): > 90%
viability at 100 µM (HT-29 [3]): 6%
Activity (HMEC-1 [4]): inactive
Activity (HMEC-1 [5]): Active
Activity [6]: Non-Toxic
Activity (HT-29 [7]): >100%
Activity (HEK293 [8]): inactive
IC50 (A549): > 100 µM
Activity (HT-29 [9]): 92%
IC50 at 48 h [17]: > 100 µM
Activity (HT-29 [10]): >100%
Activity (HT-29 [11]): 76%
IC50 (MCF7): 44 µM
IC50 (HT-29 [18]): > 100 µM
Activity (HT-29 [19]): 3%
Activity (HT-29 [20]): >95%
Activity (HT-29 [21]): inactive
Activity (HEK293 [12]): Active
inhibition at 100 µM (HT-29 [13]): 70%
inhibition at 100 µM (HT-29 [14]): > 30%
Activity (HT-29 [15]): 70%
Activity (HT-29 [22]): 60%

Nc1cccc(-c2nnn(Cc3ccccc3Cl)n2)c1
Activity (HT-29 [16]): 6 pg/mL
Activity (HT-29 [1]): >100%
viability at 100 µM (HT-29 [3]): 61%
Activity (HMEC-1 [4]): inactive
Activity (HMEC-1 [5]): Active
Activity [6]: Non-Toxic
Activity (HT-29 [7]): 96%
Activity (HEK293 [8]): inactive
Activity (HT-29 [9]): 95%
Activity (HT-29 [10]): 92%
Activity (HT-29 [11]): >100%
Activity (HT-29 [19]): 3%
Activity (HT-29 [20]): >95%
Activity (HT-29 [21]): inactive
Activity (HEK293 [12]): Active
Activity (HT-29 [15]): 93%
Activity (HT-29 [22]): 86%

Nc1cccc(-c2nnn(Cc3ccc(Cl)cc3)n2)c1
Activity (HT-29 [16]): 11 pg/mL
Activity (HT-29 [1]): 99%
inhibition at 100 µM (HT-29 [2]): > 70%
viability at 100 µM (HT-29 [3]): 22%
Activity (HMEC-1 [4]): inactive
Activity (HMEC-1 [5]): Active
Activity [6]: Non-Toxic
Activity (HT-29 [7]): >100%
Activity (HEK293 [8]): inactive
IC50 (A549): > 100 µM
Activity (HT-29 [9]): >100%
IC50 at 48 h [17]: 91 µM
Activity (HT-29 [10]): 96%
Activity (HT-29 [11]): 80%
IC50 (MCF7): > 100 µM
IC50 (HT-29 [18]): 72 µM
Activity (HT-29 [19]): 6%
Activity (HT-29 [20]): 94%
Activity (HT-29 [21]): inactive
Activity (HEK293 [12]): Active
Activity (HT-29 [15]): 114%
Activity (HT-29 [22]): 93%

Nc1cccc(-c2cn(Cc3ccccc3Cl)nn2)c1
Activity (HT-29 [16]): 12 pg/mL
viability at 100 µM (HT-29 [3]): 51%
Activity [6]: Non-Toxic
Activity (HT-29 [19]): 6%
Activity (HT-29 [21]): inactive
inhibition at 100 µM (HT-29 [23]): > 80%
Activity (HT-29 [15]): 116%
Activity (HT-29 [22]): 91%

Nc1cccc(-c2cn(Cc3cccc(Cl)c3)nn2)c1
Activity (HT-29 [16]): 38 pg/mL
inhibition at 100 µM (HT-29 [2]): > 90%
viability at 100 µM (HT-29 [3]): 8%
Activity [6]: Non-Toxic
Activity (HT-29 [19]): 20%
Activity (HT-29 [21]): inactive
inhibition at 100 µM (HT-29 [23]): > 80%
Activity (HT-29 [15]): 122%
Activity (HT-29 [22]): 96%

Nc1cccc(-c2nnn(Cc3ccccc3Br)n2)c1
Activity (HT-29 [1]): >100%
inhibition at 100 µM (HT-29 [2]): > 70%
viability at 100 µM (HT-29 [3]): 23%
Activity (HMEC-1 [4]): inactive
Activity (HMEC-1 [5]): Active
Activity [6]: Non-Toxic
Activity (HT-29 [7]): >100%
Activity (HEK293 [8]): inactive
Activity (HT-29 [9]): 64%
Activity (HT-29 [10]): 92%
Activity (HT-29 [11]): 90%
Activity (HEK293 [12]): Active
inhibition at 100 µM (HT-29 [13]): 70%
inhibition at 100 µM (HT-29 [14]): > 30%
Activity (HT-29 [15]): 65%
